The source of these data is ChEMBL document CHEMBL1811872, “Tryptophan 2,3-dioxygenase (TDO) inhibitors. 3-(2-(pyridyl)ethenyl)indoles as potential anticancer immunomodulators” (J Med Chem, 2011).

Data set [1] can be described thus: Plasma concentration in DBA/2 mouse at 160 mg/kg/day, po administered for 7 days with water. The class given is ADME, organism-based. Set-up: route oral. The method, boiled down: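 DBA/2 mice received the compound dissolved in drinking water (1 mg/mL) ad libitum. Mean water intake was 4.0 mL/mouse/day, giving about 160 mg/kg/day. Plasma levels of compound, L-Trp and kynurenine were measured at days 0, 1, 2 and 7.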

The target of data set [2] is T1, MAO-A (amine oxidase [flavin-containing] A) (Homo sapiens, UniProt P21397).
T1 sequence (P21397 whole entry): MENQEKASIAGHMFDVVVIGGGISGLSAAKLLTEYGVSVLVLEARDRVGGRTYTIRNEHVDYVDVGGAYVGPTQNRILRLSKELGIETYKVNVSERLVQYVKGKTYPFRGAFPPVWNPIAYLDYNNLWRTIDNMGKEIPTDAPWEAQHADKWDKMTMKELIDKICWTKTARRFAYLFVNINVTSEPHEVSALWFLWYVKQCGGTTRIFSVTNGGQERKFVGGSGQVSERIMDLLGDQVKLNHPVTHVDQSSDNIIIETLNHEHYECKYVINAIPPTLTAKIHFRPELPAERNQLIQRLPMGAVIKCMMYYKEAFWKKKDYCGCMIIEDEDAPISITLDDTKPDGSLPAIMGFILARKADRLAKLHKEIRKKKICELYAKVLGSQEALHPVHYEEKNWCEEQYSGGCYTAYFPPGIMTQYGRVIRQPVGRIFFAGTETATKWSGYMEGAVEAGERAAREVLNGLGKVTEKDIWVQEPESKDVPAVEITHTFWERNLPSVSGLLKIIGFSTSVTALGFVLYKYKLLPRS
As to the kind of experiment: Inhibition of MAO-A at 10 uM relative to control.

The target in data set [3] is T2, MAO-B (amine oxidase [flavin-containing] B) (Homo sapiens, UniProt P27338).
T2 sequence (P27338 whole entry): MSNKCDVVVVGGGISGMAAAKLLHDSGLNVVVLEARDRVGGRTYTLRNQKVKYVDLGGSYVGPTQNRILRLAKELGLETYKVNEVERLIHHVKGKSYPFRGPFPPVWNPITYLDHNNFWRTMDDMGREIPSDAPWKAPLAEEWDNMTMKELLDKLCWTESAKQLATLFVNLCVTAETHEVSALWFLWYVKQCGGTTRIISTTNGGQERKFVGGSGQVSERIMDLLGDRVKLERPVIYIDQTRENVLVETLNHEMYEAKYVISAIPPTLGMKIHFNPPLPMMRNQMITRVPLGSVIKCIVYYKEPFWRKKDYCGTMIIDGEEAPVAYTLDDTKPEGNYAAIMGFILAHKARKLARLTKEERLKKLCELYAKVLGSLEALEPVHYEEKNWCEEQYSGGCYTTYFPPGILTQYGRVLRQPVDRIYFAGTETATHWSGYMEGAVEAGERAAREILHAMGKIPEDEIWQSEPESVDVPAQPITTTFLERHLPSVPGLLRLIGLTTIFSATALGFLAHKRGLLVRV
Nature of the data set: Inhibition of MAO-B at 10 uM relative to control.

Data set [4] in a line: Cytotoxicity against mouse P815B cells […] by MTT assay. To be noted: read-out: LD50 (the source's name). The format is functional.
The next data set relates to Mus musculus. As to the kind of experiment: Toxicity in mouse P815B cells expressing TDO xenografted immunized mouse at 160 mg/kg/day, po administered with water. The class given is organism-based. On the set-up: route oral. To be noted: in vivo.
The nature of data set [5]: Chemical stability of the compound in phosphate buffered saline assessed as compound remaining at pH 7.4 after 1.5 hrs. The format is physicochemical. To be noted: read-out: Stability. The method, boiled down:
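Compound was incubated in phosphate-buffered saline, pH 7.4, for 1.5 h; read-out was the percentage of compound recovered.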

Data set [6] is described as follows: Solubility of the compound in phosphate buffered saline at pH 7.4. The class given is physicochemical. The procedure, abridged:
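Solubility was measured experimentally in phosphate buffer (PBS), pH 7.4, at room temperature.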

Data set [7] addresses Tryptophan 2,3-dioxygenase (Mus musculus, UniProt P48776). Nature of the data set: Inhibition of mouse TDO expressed in mouse P815B cells assessed as inhibition of tryptophan catabolism by measuring kynurenine production after 8 hrs by HPLC analysis. The class given is cell-based.
Data set [8] in a line: Displacement of [3H]RX821002 from adrenergic alpha2 receptor.
The nature of data set [9]: Displacement of [3H]prazosin from adrenergic alpha1 receptor.
For data set [10], the target named is 5-hydroxytryptamine receptor 2B (Homo sapiens, UniProt P41595). As to the kind of experiment: Displacement of [125I](+/-)-DOI from human 5HT2B receptor.
Chain of 5-hydroxytryptamine receptor 2B (P41595 whole entry): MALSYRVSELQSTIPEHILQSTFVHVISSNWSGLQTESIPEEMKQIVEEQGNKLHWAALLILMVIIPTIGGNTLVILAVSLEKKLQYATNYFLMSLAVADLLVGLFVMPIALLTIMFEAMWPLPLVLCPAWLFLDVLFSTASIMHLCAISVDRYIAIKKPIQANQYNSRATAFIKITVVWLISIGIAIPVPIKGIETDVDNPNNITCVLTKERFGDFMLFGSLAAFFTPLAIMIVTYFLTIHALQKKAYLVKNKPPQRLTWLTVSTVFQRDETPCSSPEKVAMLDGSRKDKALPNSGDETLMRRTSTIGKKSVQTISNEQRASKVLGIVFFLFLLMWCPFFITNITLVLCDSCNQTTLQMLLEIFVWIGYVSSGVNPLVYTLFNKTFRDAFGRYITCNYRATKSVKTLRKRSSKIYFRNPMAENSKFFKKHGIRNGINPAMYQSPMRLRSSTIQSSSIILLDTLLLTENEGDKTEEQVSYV

Chain of Tryptophan 2,3-dioxygenase (P48776 whole entry): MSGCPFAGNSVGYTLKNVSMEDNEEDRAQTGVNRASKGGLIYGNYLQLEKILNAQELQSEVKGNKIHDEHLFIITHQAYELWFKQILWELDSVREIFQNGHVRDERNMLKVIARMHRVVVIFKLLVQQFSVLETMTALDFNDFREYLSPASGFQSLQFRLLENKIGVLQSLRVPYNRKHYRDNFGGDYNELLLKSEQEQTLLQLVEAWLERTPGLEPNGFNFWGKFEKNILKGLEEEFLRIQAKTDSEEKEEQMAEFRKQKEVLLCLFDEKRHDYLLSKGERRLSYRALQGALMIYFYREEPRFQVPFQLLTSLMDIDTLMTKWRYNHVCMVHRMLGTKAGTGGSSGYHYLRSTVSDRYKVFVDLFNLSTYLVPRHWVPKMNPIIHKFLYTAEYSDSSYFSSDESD

In the case of `Fc1ccc2c(/C=C/c3nnn[nH]3)c[nH]c2c1`, the concentration at 168 h in data set [1] was determined as 60 µM. Moreover, the inhibition at 10 µM in [2] and in data set [3] was below 10% in each case. The CC50 in [4] is above 400000 nM. Moreover, in the data set on Mus musculus, the Activity result is on record as “Non-toxic”. The remaining at 1.5 h in data set [5] was 93.3%. Also, the solubility in data set [6] was above 300 µM. For the same molecule, in data set [7], the concentration for half-maximal inhibition (IC50) was found to be 2000 nM.
In data set [8], `COC(=O)[C@@H]1[C@H]2C[C@H]3c4[nH]c5ccccc5c4CCN3C[C@@H]2CC[C@@H]1O` [YOHIMBINE] registered a Ki of 33 nM. This counts as double-digit nanomolar.
For the molecule `COc1cc2nc(N3CCN(C(=O)c4ccco4)CC3)nc(N)c2cc1OC` [PRAZOSIN], the Ki in data set [9] amounted to 0.071 nM.
In the case of `COc1cc(CC(C)N)c(OC)cc1I` (racemic), the Ki in [10] is 2 nM. This counts as single-digit nanomolar.
